# Results: ChEMBL document CHEMBL1138415, “Analogues of the dopamine D2 receptor antagonist L741,626: Binding, function, and SAR” (Bioorg Med Chem Lett, 2007)
# pEC50, pKi: −log10 of the molar value.
# Biological target: T1, D(2) dopamine receptor (Homo sapiens, UniProt P14416)
# Assay: Displacement of [125I]IABN from human dopamine D2L receptor expressed in HEK293 cells
# Assay type: cell-based
# T1 sequence (P14416 whole entry): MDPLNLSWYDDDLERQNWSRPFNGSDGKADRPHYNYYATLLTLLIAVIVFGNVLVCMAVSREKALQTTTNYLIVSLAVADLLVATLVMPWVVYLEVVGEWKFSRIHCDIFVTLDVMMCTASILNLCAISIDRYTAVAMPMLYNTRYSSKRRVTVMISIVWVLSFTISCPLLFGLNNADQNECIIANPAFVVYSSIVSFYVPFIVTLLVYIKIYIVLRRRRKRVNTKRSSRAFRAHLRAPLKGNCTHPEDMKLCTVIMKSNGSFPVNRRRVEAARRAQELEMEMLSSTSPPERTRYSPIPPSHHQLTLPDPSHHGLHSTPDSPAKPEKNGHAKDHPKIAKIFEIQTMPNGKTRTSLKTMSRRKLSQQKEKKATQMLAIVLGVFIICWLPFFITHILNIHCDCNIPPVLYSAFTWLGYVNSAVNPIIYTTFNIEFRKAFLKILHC
row,Compound,pKi
1,OC1(c2ccc(Cl)c(Cl)c2)CCN(Cc2coc3ccccc23)CC1,7.68
2,NCC1(c2ccc(Cl)cc2)CCN(Cc2c[nH]c3ccccc23)CC1,< 5.00
3,OC1(c2ccc(Cl)c(Cl)c2)CCN(Cc2c[nH]c3ccccc23)CC1,8.16
4,COC(=O)C1(c2ccc(Cl)cc2)CCN(Cc2c[nH]c3ccccc23)CC1,7.22
5,OC1(c2ccc(Cl)cc2)CCN(Cc2cc3ccccc3[nH]2)CC1,< 5.00
6,OC1(c2ccc(Cl)cc2)CCN(Cc2n[nH]c3ccccc23)CC1,6.26
7,CCOC(=O)C1(c2ccc(Cl)cc2)CCN(Cc2c[nH]c3ccccc23)CC1,7.23
8,OC1(Cc2ccc(Cl)cc2)CCN(Cc2c[nH]c3ccccc23)CC1,5.54
9,COC1(c2ccc(Cl)cc2)CCN(Cc2c[nH]c3ccccc23)CC1,7.17
10,Oc1ccc(C2(O)CCN(Cc3c[nH]c4ccccc34)CC2)cc1,5.27
11,OC1(c2ccccc2Cl)CCN(Cc2c[nH]c3ccccc23)CC1,6.42
12,OC1(c2ccc(Cl)cc2)CCCN(Cc2c[nH]c3ccccc23)C1 (centres undefined),5.37
13,OC1(c2ccc(F)cc2)CCN(Cc2c[nH]c3ccccc23)CC1,6.90
14,CCCCCCn1cc(CN2CCC(O)(c3ccc(Cl)cc3)CC2)c2ccccc21,6.73
15,OCC1(c2ccc(Cl)cc2)CCN(Cc2c[nH]c3ccccc23)CC1,5.63
16,OC1(c2ccc(Cl)cc2)CCCN(Cc2c[nH]c3ccccc23)CC1 (centres undefined),6.70
17,CC(=O)NCC1(c2ccc(Cl)cc2)CCN(Cc2c[nH]c3ccccc23)CC1,5.70
18,OC1(c2cccc(Cl)c2)CCN(Cc2c[nH]c3ccccc23)CC1,6.89

# Organism: Homo sapiens
# Assay: Selectivity for human dopamine D2L receptor over human dopamine D3 receptor
row,Compound,Ratio Ki
1,OC1(c2ccc(Cl)c(Cl)c2)CCN(Cc2coc3ccccc23)CC1,1
2,OC1(c2ccc(Cl)c(Cl)c2)CCN(Cc2c[nH]c3ccccc23)CC1,16
3,COC(=O)C1(c2ccc(Cl)cc2)CCN(Cc2c[nH]c3ccccc23)CC1,9
4,OC1(c2ccc(Cl)cc2)CCN(Cc2n[nH]c3ccccc23)CC1,1
5,CCOC(=O)C1(c2ccc(Cl)cc2)CCN(Cc2c[nH]c3ccccc23)CC1,12
6,OC1(Cc2ccc(Cl)cc2)CCN(Cc2c[nH]c3ccccc23)CC1,2
7,COC1(c2ccc(Cl)cc2)CCN(Cc2c[nH]c3ccccc23)CC1,4
8,Oc1ccc(C2(O)CCN(Cc3c[nH]c4ccccc34)CC2)cc1,3
9,OC1(c2ccccc2Cl)CCN(Cc2c[nH]c3ccccc23)CC1,5
10,OC1(c2ccc(Cl)cc2)CCCN(Cc2c[nH]c3ccccc23)C1 (centres undefined),1
11,OC1(c2ccc(F)cc2)CCN(Cc2c[nH]c3ccccc23)CC1,4
12,CCCCCCn1cc(CN2CCC(O)(c3ccc(Cl)cc3)CC2)c2ccccc21,3
13,OCC1(c2ccc(Cl)cc2)CCN(Cc2c[nH]c3ccccc23)CC1,0.04
14,OC1(c2ccc(Cl)cc2)CCCN(Cc2c[nH]c3ccccc23)CC1 (centres undefined),10
15,CC(=O)NCC1(c2ccc(Cl)cc2)CCN(Cc2c[nH]c3ccccc23)CC1,6
16,OC1(c2cccc(Cl)c2)CCN(Cc2c[nH]c3ccccc23)CC1,3

# Biological target: T2, D(3) dopamine receptor (Homo sapiens, UniProt P35462)
# Assay: Displacement of [125I]IABN from human dopamine D3 receptor expressed in HEK293 cells
# Assay type: cell-based
# T2 sequence (P35462 whole entry): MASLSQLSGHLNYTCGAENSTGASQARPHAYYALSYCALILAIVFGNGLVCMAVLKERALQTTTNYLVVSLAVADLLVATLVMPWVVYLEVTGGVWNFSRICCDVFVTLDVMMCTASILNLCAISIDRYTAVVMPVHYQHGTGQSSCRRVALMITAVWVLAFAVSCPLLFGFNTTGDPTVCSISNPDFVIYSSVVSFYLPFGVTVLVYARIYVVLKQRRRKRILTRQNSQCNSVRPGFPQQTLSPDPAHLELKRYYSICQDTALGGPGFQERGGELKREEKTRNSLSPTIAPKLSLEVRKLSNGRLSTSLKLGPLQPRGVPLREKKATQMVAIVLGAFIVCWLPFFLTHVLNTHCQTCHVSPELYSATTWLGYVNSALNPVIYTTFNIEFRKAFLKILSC
row,Compound,pKi
1,OC1(c2ccc(Cl)c(Cl)c2)CCN(Cc2coc3ccccc23)CC1,7.55
2,NCC1(c2ccc(Cl)cc2)CCN(Cc2c[nH]c3ccccc23)CC1,< 5.30
3,OC1(c2ccc(Cl)c(Cl)c2)CCN(Cc2c[nH]c3ccccc23)CC1,6.95
4,COC(=O)C1(c2ccc(Cl)cc2)CCN(Cc2c[nH]c3ccccc23)CC1,6.26
5,OC1(c2ccc(Cl)cc2)CCN(Cc2n[nH]c3ccccc23)CC1,6.36
6,CCOC(=O)C1(c2ccc(Cl)cc2)CCN(Cc2c[nH]c3ccccc23)CC1,6.14
7,OC1(Cc2ccc(Cl)cc2)CCN(Cc2c[nH]c3ccccc23)CC1,5.26
8,COC1(c2ccc(Cl)cc2)CCN(Cc2c[nH]c3ccccc23)CC1,6.58
9,Oc1ccc(C2(O)CCN(Cc3c[nH]c4ccccc34)CC2)cc1,4.77
10,OC1(c2ccccc2Cl)CCN(Cc2c[nH]c3ccccc23)CC1,5.73
11,OC1(c2ccc(Cl)cc2)CCCN(Cc2c[nH]c3ccccc23)C1 (centres undefined),5.37
12,OC1(c2ccc(F)cc2)CCN(Cc2c[nH]c3ccccc23)CC1,6.31
13,CCCCCCn1cc(CN2CCC(O)(c3ccc(Cl)cc3)CC2)c2ccccc21,6.31
14,OCC1(c2ccc(Cl)cc2)CCN(Cc2c[nH]c3ccccc23)CC1,6.97
15,OC1(c2ccc(Cl)cc2)CCCN(Cc2c[nH]c3ccccc23)CC1 (centres undefined),5.68
16,CC(=O)NCC1(c2ccc(Cl)cc2)CCN(Cc2c[nH]c3ccccc23)CC1,4.90
17,OC1(c2cccc(Cl)c2)CCN(Cc2c[nH]c3ccccc23)CC1,6.35

# Biological target: T1, D(2) dopamine receptor
# Assay: Antagonist activity at human dopamine D2 receptor expressed in CHO cells assessed as inhibition of quinpirole stimulated mitogenesis
# Assay type: functional, cell-based
# Outline: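 Functional mitogenesis assay in CHO cells transfected with human D2 receptor; antagonism measured as inhibition of quinpirole-stimulated mitogenesis (agonism tested as stimulation); EC50 reported; run via NIDA CTDP contract protocol.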
row,Compound,pEC50
1,OC1(c2ccc(Cl)c(Cl)c2)CCN(Cc2c[nH]c3ccccc23)CC1,7.82
2,COC(=O)C1(c2ccc(Cl)cc2)CCN(Cc2c[nH]c3ccccc23)CC1,7.12
3,COC1(c2ccc(Cl)cc2)CCN(Cc2c[nH]c3ccccc23)CC1,7.46
4,OC1(c2ccccc2Cl)CCN(Cc2c[nH]c3ccccc23)CC1,6.23
5,CCCCCCn1cc(CN2CCC(O)(c3ccc(Cl)cc3)CC2)c2ccccc21,6.78
6,OC1(c2ccc(Cl)cc2)CCCN(Cc2c[nH]c3ccccc23)CC1 (centres undefined),6.59
7,OC1(c2cccc(Cl)c2)CCN(Cc2c[nH]c3ccccc23)CC1,7.08

# Biological target: T3, D(4) dopamine receptor (Homo sapiens, UniProt P21917)
# T3 sequence (P21917 whole entry): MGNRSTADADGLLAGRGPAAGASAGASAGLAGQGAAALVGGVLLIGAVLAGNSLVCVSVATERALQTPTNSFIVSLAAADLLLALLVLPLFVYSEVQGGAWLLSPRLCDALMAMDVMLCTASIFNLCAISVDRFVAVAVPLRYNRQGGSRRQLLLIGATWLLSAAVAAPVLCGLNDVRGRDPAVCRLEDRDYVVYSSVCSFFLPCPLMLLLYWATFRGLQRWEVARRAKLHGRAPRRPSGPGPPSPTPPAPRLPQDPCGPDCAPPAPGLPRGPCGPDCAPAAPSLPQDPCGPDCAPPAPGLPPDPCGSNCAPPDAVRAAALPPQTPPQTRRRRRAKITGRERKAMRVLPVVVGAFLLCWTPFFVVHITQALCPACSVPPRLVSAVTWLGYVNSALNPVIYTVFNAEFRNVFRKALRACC
# Assay: Displacement of [125I]IABN from human dopamine D4 receptor expressed in HEK293 cells
# Assay type: cell-based
# Outline: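 Competition binding on HEK 293 cells transfected with human D2L or D4 dopamine receptors; radioligand [125I]IABN displaced by test ligand; Ki values derived.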
row,Compound,pKi
1,OC1(c2ccc(Cl)c(Cl)c2)CCN(Cc2coc3ccccc23)CC1,6.78
2,NCC1(c2ccc(Cl)cc2)CCN(Cc2c[nH]c3ccccc23)CC1,< 4.70
3,OC1(c2ccc(Cl)c(Cl)c2)CCN(Cc2c[nH]c3ccccc23)CC1,5.96
4,COC(=O)C1(c2ccc(Cl)cc2)CCN(Cc2c[nH]c3ccccc23)CC1,5.41
5,OC1(c2ccc(Cl)cc2)CCN(Cc2cc3ccccc3[nH]2)CC1,< 4.70
6,OC1(c2ccc(Cl)cc2)CCN(Cc2n[nH]c3ccccc23)CC1,5.67
7,CCOC(=O)C1(c2ccc(Cl)cc2)CCN(Cc2c[nH]c3ccccc23)CC1,5.45
8,OC1(Cc2ccc(Cl)cc2)CCN(Cc2c[nH]c3ccccc23)CC1,5.41
9,COC1(c2ccc(Cl)cc2)CCN(Cc2c[nH]c3ccccc23)CC1,7.47
10,Oc1ccc(C2(O)CCN(Cc3c[nH]c4ccccc34)CC2)cc1,5.87
11,OC1(c2ccccc2Cl)CCN(Cc2c[nH]c3ccccc23)CC1,5.55
12,OC1(c2ccc(Cl)cc2)CCCN(Cc2c[nH]c3ccccc23)C1 (centres undefined),5.61
13,OC1(c2ccc(F)cc2)CCN(Cc2c[nH]c3ccccc23)CC1,5.22
14,CCCCCCn1cc(CN2CCC(O)(c3ccc(Cl)cc3)CC2)c2ccccc21,5.05
15,OCC1(c2ccc(Cl)cc2)CCN(Cc2c[nH]c3ccccc23)CC1,5.71
16,OC1(c2ccc(Cl)cc2)CCCN(Cc2c[nH]c3ccccc23)CC1 (centres undefined),5.41
17,CC(=O)NCC1(c2ccc(Cl)cc2)CCN(Cc2c[nH]c3ccccc23)CC1,5.35
18,OC1(c2cccc(Cl)c2)CCN(Cc2c[nH]c3ccccc23)CC1,5.45

# Organism: Homo sapiens
# Assay: Selectivity for human dopamine D2L receptor over human dopamine D4 receptor
row,Compound,Ratio Ki
1,OC1(c2ccc(Cl)c(Cl)c2)CCN(Cc2coc3ccccc23)CC1,8
2,OC1(c2ccc(Cl)c(Cl)c2)CCN(Cc2c[nH]c3ccccc23)CC1,159
3,COC(=O)C1(c2ccc(Cl)cc2)CCN(Cc2c[nH]c3ccccc23)CC1,66
4,OC1(c2ccc(Cl)cc2)CCN(Cc2n[nH]c3ccccc23)CC1,4
5,CCOC(=O)C1(c2ccc(Cl)cc2)CCN(Cc2c[nH]c3ccccc23)CC1,60
6,OC1(Cc2ccc(Cl)cc2)CCN(Cc2c[nH]c3ccccc23)CC1,1
7,Oc1ccc(C2(O)CCN(Cc3c[nH]c4ccccc34)CC2)cc1,0.3
8,OC1(c2ccccc2Cl)CCN(Cc2c[nH]c3ccccc23)CC1,7
9,OC1(c2ccc(Cl)cc2)CCCN(Cc2c[nH]c3ccccc23)C1 (centres undefined),1
10,OC1(c2ccc(F)cc2)CCN(Cc2c[nH]c3ccccc23)CC1,48
11,CCCCCCn1cc(CN2CCC(O)(c3ccc(Cl)cc3)CC2)c2ccccc21,47
12,OCC1(c2ccc(Cl)cc2)CCN(Cc2c[nH]c3ccccc23)CC1,1
13,OC1(c2ccc(Cl)cc2)CCCN(Cc2c[nH]c3ccccc23)CC1 (centres undefined),19
14,CC(=O)NCC1(c2ccc(Cl)cc2)CCN(Cc2c[nH]c3ccccc23)CC1,2
15,OC1(c2cccc(Cl)c2)CCN(Cc2c[nH]c3ccccc23)CC1,27

# Biological target: T2, D(3) dopamine receptor
# Assay: Antagonist activity at human dopamine D3 receptor expressed in CHO cells assessed as inhibition of quinpirole stimulated mitogenesis
# Assay type: functional, cell-based
row,Compound,pEC50
1,OC1(c2ccc(Cl)c(Cl)c2)CCN(Cc2c[nH]c3ccccc23)CC1,7.38
2,COC1(c2ccc(Cl)cc2)CCN(Cc2c[nH]c3ccccc23)CC1,6.61
3,CCCCCCn1cc(CN2CCC(O)(c3ccc(Cl)cc3)CC2)c2ccccc21,6.18
